Values after ≈ are worked out from the molar mass of the structure shown. Active and inactive are the calls of the source. No cut-off for these calls is given here.
Assays:
[1] = target: T1, Bile acid receptor (Homo sapiens) (UniProt Q96RI1); experiment: Transactivation of human FXR expressed in human HeLa cells co-expressing BSEP at 3 uM after 24 hrs by dual-glo luciferase reporter gene assay relative to GW4064; type: cell-based
T1 sequence (whole entry): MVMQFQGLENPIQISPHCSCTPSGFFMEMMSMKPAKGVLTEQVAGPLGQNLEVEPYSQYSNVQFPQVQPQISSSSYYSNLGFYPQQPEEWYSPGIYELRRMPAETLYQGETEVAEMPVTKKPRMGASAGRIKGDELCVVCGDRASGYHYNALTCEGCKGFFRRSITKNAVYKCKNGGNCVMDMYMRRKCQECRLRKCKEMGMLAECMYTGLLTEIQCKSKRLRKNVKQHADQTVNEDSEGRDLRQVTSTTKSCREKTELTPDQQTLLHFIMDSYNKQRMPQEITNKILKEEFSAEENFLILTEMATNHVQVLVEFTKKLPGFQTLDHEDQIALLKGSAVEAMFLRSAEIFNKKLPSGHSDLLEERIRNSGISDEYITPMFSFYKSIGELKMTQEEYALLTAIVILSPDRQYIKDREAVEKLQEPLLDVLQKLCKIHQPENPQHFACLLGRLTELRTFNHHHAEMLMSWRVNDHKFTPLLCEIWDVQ
Procedure, shortened: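 Full-length FXR reporter gene assay with constitutively expressed hFXR and hRXR, plus renilla luciferase for normalization and toxicity control. Maximum relative activation is expressed against the reference agonist at 3 µM, set as 100%.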

Bile acid receptor = target: T2, Bile acid receptor (Homo sapiens, UniProt Q96RI1); experiment: Binding affinity to FXR (unknown origin) ligand binding domain by ITC assay
T2 sequence (Q96RI1 whole entry): T1 sequence (whole entry)

[2] = Lipophilicity, logD of compound at pH 7.4 by LC-MS analysis; type: physicochemical; conditions: buffer, read-out: logD
[3] = Aqueous solubility of compound; type: physicochemical; conditions: buffer
HepG2 = experiment: Cytotoxicity against human HepG2 cells up to 100 uM after 48 hrs by WST-1 assay; type: cell-based; conditions: hepg2, 48 h
[4] = target: Retinoic acid receptor gamma (Homo sapiens) (UniProt P13631); experiment: Transactivation of GAL4-tagged human RARgamma isoform 1 ligand binding domain (179 to 454 residues) expressed in HEK293T cells at 1 uM after 12 to 14 hrs by dual-glo luciferase reporter gene assay; type: cell-based; conditions: HEK-293T
Chain of Retinoic acid receptor gamma (Homo sapiens) (P13631 whole entry, the tested form may be a part, canonical isoform): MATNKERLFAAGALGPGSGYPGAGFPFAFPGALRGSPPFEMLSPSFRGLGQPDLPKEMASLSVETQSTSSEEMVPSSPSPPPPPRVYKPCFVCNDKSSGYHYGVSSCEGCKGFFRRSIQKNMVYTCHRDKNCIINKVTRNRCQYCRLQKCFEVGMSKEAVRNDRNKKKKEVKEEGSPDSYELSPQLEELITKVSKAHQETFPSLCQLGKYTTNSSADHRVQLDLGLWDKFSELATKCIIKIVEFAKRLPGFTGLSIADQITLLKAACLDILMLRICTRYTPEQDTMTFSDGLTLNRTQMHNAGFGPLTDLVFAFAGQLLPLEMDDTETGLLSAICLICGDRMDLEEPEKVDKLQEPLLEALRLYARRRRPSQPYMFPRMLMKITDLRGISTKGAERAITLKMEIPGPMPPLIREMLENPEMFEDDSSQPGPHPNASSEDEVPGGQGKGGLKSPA
Procedure, shortened: (§1)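 Run as a selectivity screen against each listed receptor (14 nuclear receptors plus TGR5), in both agonist and antagonist modes. Test concentration was 1 µM, with n = 3.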

[5] = target: Retinoic acid receptor beta (Homo sapiens) (UniProt P10826); experiment: Transactivation of GAL4-tagged human RARbeta1 ligand binding domain (177 to 455 residues) expressed in HEK293T cells at 1 uM after 12 to 14 hrs by dual-glo luciferase reporter gene assay; type: cell-based; conditions: HEK-293T; procedure, shortened: as §1
Chain of Retinoic acid receptor beta (Homo sapiens) (P10826 whole entry, the tested form may be a part): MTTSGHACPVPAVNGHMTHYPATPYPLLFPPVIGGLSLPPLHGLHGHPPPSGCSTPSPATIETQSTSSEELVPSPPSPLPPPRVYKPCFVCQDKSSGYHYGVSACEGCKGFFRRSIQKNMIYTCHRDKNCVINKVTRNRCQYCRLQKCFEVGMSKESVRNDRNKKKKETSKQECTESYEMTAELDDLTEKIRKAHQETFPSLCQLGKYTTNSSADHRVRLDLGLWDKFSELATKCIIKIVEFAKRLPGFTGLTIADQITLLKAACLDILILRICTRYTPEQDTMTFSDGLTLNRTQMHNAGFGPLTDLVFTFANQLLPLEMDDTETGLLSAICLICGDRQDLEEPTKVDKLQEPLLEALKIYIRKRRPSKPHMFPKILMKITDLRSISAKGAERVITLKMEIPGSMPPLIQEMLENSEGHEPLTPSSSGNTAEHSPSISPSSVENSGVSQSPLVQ

[6] = target: Oxysterols receptor LXR-beta (Homo sapiens) (UniProt P55055); experiment: Transactivation of GAL4-tagged human LXRbeta ligand binding domain expressed in HEK293T cells at 1 uM after 12 to 14 hrs by dual-glo luciferase reporter gene assay; type: cell-based; conditions: HEK-293T; procedure, shortened: as §1
Chain of Oxysterols receptor LXR-beta (Homo sapiens) (P55055 whole entry, the tested form may be a part): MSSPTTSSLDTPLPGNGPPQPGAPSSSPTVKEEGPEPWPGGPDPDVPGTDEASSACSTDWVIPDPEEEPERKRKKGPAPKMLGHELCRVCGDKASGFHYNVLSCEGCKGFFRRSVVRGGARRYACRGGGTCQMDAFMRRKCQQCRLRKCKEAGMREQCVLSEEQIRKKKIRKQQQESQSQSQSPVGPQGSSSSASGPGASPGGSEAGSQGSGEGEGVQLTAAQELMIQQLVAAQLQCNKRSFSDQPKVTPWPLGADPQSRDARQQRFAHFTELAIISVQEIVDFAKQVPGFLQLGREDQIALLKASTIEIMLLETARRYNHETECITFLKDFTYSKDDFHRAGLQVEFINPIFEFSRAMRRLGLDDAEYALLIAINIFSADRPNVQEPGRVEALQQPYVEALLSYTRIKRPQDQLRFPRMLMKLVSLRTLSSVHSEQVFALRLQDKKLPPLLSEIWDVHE

[7] = target: Peroxisome proliferator-activated receptor delta (Homo sapiens) (UniProt Q03181); experiment: Transactivation of GAL4-tagged human PPARdelta ligand binding domain expressed in HEK293T cells at 1 uM after 12 to 14 hrs by dual-glo luciferase reporter gene assay; type: cell-based; conditions: HEK-293T; procedure, shortened: as §1
Chain of Peroxisome proliferator-activated receptor delta (Homo sapiens) (Q03181 whole entry, the tested form may be a part): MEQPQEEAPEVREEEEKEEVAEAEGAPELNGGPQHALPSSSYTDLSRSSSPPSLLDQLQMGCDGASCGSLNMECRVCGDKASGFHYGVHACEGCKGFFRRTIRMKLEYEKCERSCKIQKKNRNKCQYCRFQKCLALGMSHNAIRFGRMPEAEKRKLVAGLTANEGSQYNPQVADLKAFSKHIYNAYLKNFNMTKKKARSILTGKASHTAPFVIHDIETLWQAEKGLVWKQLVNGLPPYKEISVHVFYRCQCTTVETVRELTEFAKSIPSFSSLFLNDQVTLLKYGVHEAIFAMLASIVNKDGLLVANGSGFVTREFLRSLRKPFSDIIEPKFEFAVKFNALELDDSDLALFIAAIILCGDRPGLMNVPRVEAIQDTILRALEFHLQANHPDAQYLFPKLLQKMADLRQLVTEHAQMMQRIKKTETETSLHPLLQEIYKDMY

[8] = target: G-protein coupled bile acid receptor 1 (Homo sapiens) (UniProt Q8TDU6); experiment: Antagonist activity at TGR5 (unknown origin) expressed in HEK293T cells at 1 uM after 12 to 14 hrs by dual-glo luciferase reporter gene assay; type: cell-based; procedure, shortened: as §1
Chain of G-protein coupled bile acid receptor 1 (Homo sapiens) (Q8TDU6 whole entry, the tested form may be a part, canonical isoform): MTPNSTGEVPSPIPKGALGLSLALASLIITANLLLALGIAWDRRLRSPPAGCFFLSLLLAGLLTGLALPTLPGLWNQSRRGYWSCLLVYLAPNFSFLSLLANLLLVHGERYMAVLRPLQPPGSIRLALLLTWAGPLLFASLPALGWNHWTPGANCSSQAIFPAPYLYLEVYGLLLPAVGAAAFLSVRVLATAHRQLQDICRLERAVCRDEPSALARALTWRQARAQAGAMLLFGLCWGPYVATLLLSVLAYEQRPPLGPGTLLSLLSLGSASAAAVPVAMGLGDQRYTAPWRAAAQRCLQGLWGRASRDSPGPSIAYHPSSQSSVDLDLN

[9] = target: Nuclear receptor subfamily 1 group I member 2 (Homo sapiens, UniProt O75469); experiment: Antagonist activity at GAL4-tagged human PXR isoform 1 ligand binding domain (138 to 434 residues) expressed in HEK293T cells at 1 uM after 12 to 14 hrs by dual-glo luciferase reporter gene assay; type: cell-based; conditions: hek-293t; procedure, shortened: as §1
Chain of Nuclear receptor subfamily 1 group I member 2 (O75469 whole entry, the tested form may be a part, canonical isoform): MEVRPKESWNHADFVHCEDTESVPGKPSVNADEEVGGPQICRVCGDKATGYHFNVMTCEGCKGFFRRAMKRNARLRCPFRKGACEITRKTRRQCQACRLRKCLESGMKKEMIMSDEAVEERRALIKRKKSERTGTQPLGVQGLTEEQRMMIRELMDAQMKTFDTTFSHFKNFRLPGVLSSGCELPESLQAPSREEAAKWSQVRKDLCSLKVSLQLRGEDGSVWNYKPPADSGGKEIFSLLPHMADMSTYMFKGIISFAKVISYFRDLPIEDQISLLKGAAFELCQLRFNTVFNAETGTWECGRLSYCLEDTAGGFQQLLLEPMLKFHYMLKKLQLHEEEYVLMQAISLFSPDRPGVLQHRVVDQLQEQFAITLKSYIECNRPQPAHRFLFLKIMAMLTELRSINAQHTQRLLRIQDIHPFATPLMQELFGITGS

[10] = target: Retinoic acid receptor beta (Homo sapiens) (UniProt P10826); experiment: Antagonist activity at GAL4-tagged human RARbeta1 ligand binding domain (177 to 455 residues) expressed in HEK293T cells at 1 uM after 12 to 14 hrs by dual-glo luciferase reporter gene assay; type: cell-based; conditions: HEK-293T; procedure, shortened: as §1
[11] = target: Retinoic acid receptor alpha (Homo sapiens) (UniProt P10276); experiment: Antagonist activity at GAL4-tagged human RARalpha1 ligand binding domain (177 to 462 residues) expressed in HEK293T cells at 1 uM after 12 to 14 hrs by dual-glo luciferase reporter gene assay; type: cell-based; conditions: HEK-293T; procedure, shortened: as §1
Chain of Retinoic acid receptor alpha (Homo sapiens) (P10276 whole entry, the tested form may be a part, canonical isoform): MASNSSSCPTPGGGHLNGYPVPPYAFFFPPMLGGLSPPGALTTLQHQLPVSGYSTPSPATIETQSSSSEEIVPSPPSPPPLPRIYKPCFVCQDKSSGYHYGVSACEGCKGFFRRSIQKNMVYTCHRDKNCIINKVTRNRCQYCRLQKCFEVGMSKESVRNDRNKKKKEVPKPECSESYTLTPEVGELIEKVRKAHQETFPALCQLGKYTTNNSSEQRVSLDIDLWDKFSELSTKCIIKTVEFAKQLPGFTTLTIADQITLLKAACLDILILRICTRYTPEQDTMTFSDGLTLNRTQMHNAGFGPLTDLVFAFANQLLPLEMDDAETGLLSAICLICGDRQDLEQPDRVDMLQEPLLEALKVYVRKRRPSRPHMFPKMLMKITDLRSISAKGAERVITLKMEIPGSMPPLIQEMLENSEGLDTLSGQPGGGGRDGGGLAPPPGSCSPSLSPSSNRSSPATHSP

[12] = target: Retinoic acid receptor RXR-beta (Homo sapiens) (UniProt P28702); experiment: Antagonist activity at GAL4-tagged human RXRbeta isoform 1 ligand binding domain (294 to 533 residues) expressed in HEK293T cells at 1 uM after 12 to 14 hrs by dual-glo luciferase reporter gene assay; type: cell-based; conditions: HEK-293T; procedure, shortened: as §1
Chain of Retinoic acid receptor RXR-beta (Homo sapiens) (P28702 whole entry, the tested form may be a part, canonical isoform): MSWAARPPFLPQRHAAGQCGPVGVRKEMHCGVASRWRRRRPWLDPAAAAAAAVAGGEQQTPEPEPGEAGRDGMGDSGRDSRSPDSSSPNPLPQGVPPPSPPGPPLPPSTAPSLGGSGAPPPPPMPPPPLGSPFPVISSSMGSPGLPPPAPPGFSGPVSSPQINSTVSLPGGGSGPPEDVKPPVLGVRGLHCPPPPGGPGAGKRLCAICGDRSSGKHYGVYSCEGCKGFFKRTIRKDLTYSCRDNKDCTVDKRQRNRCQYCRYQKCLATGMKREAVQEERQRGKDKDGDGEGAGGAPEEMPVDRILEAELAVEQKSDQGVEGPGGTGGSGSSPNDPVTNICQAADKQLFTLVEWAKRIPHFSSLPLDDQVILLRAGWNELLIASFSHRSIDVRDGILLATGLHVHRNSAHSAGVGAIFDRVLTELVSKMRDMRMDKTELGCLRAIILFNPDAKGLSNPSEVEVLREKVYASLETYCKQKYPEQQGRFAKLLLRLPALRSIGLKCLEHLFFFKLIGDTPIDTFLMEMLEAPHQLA

[13] = target: Oxysterols receptor LXR-beta (Homo sapiens) (UniProt P55055); experiment: Antagonist activity at GAL4-tagged human LXRbeta ligand binding domain expressed in HEK293T cells at 1 uM after 12 to 14 hrs by dual-glo luciferase reporter gene assay; type: cell-based; conditions: HEK-293T; procedure, shortened: as §1
[14] = target: Peroxisome proliferator-activated receptor delta (Homo sapiens) (UniProt Q03181); experiment: Antagonist activity at GAL4-tagged human PPARdelta ligand binding domain expressed in HEK293T cells at 1 uM after 12 to 14 hrs by dual-glo luciferase reporter gene assay; type: cell-based; conditions: HEK-293T; procedure, shortened: as §1
[15] = target: Peroxisome proliferator-activated receptor gamma (Homo sapiens) (UniProt P37231); experiment: Antagonist activity at GAL4-tagged human PPARgamma ligand binding domain expressed in HEK293T cells at 1 uM after 12 to 14 hrs by dual-glo luciferase reporter gene assay; type: cell-based; conditions: HEK-293T; procedure, shortened: as §1
Chain of Peroxisome proliferator-activated receptor gamma (Homo sapiens) (P37231 whole entry, the tested form may be a part): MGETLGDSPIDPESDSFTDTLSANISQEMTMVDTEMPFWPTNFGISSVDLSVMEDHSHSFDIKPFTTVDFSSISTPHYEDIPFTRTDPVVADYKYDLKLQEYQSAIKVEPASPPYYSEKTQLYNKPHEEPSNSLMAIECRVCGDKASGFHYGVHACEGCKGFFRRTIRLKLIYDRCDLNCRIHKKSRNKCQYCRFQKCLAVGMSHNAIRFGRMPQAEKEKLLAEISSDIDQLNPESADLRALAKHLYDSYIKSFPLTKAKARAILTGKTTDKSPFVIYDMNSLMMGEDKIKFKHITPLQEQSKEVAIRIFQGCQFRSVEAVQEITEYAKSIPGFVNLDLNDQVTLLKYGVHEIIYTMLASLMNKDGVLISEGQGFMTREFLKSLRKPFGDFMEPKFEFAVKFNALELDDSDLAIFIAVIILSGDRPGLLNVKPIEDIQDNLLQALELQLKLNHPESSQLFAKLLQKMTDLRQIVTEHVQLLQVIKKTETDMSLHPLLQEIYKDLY

[16] = target: Peroxisome proliferator-activated receptor alpha (Homo sapiens) (UniProt Q07869); experiment: Antagonist activity at GAL4-tagged human PPARalpha ligand binding domain expressed in HEK293T cells at 1 uM after 12 to 14 hrs by dual-glo luciferase reporter gene assay; type: cell-based; conditions: HEK-293T; procedure, shortened: as §1
Chain of Peroxisome proliferator-activated receptor alpha (Homo sapiens) (Q07869 whole entry, the tested form may be a part): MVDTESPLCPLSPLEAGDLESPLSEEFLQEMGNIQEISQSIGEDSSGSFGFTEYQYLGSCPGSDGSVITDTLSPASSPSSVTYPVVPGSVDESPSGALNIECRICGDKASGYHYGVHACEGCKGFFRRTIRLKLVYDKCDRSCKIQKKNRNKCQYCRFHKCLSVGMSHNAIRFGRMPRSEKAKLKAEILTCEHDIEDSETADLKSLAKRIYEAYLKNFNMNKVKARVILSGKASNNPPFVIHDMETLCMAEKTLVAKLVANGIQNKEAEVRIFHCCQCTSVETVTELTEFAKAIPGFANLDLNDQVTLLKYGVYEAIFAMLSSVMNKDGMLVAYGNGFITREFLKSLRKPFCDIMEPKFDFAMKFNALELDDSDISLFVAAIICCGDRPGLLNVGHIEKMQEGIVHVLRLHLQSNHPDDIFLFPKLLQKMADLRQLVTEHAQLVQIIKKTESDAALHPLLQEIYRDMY

HeLa [17] = experiment: Selectivity ratio for human FXR expressed in human HeLa cells co-expressing BSEP over TGR5 (unknown origin) expressed in HEK293T cells; type: cell-based
HeLa [18] = experiment: Selectivity ratio for human FXR expressed in human HeLa cells co-expressing BSEP over GAL4-tagged human VDR isoform 1 ligand binding domain (119 to 427 residues) expressed in HEK293T cells; type: cell-based
HeLa [19] = experiment: Selectivity ratio for human FXR expressed in human HeLa cells co-expressing BSEP over GAL4-tagged human RXRalpha ligand binding domain (225 to 462 residues) expressed in HEK293T cells; type: cell-based
HeLa [20] = experiment: Selectivity ratio for human FXR expressed in human HeLa cells co-expressing BSEP over GAL4-tagged human PPARalpha ligand binding domain expressed in HEK293T cells; type: cell-based
[21] = target: T1, Bile acid receptor (Homo sapiens); experiment: Modulation of FXR in human HepG2 cells assessed as induction of SHP mRNA expression at 10 nM by qRT-PCR analysis; type: cell-based
Procedure, shortened: (§2)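 HepG2 hepatocarcinoma cells were incubated with the compound at 10 nM. FXR target-gene mRNA was quantified by qRT-PCR (n = 3), with significance at p < 0.05, 0.01 and 0.001.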

[22] = target: T1, Bile acid receptor (Homo sapiens); experiment: Modulation of FXR in human HepG2 cells assessed as induction of PPARalpha mRNA expression at 10 nM by qRT-PCR analysis; type: cell-based; procedure, shortened: as §2
[23] = target: T1, Bile acid receptor (Homo sapiens); experiment: Modulation of FXR in human HepG2 cells assessed as suppression of SREBP1c mRNA expression at 10 nM by qRT-PCR analysis; type: cell-based; procedure, shortened: as §2

COc1ccc(CNc2c(-c3cc(Cl)ccn3)nc3ccc(Cl)cn23)cc1
max activation [1]: 23% | Kd (Bile acid receptor): 37 nM | logD [2]: 1.69 | solubility [3]: 0.0637 µg/mL (≈ 0.16 µM) | Activity (HepG2): Non-Toxic | Activity [4]: inactive | Activity [5]: inactive | Activity [6]: inactive | Activity [7]: inactive | inhibition [8]: inactive | inhibition (INH) [9]: Not Active | inhibition [10]: inactive | inhibition [11]: inactive | inhibition [12]: inactive | inhibition [13]: inactive | inhibition [14]: inactive | inhibition [15]: inactive | inhibition [16]: inactive | Selectivity ratio (HeLa [17]): 3000 | Selectivity ratio (HeLa [18]): 3000 | Selectivity ratio (HeLa [19]): 3000 | Selectivity ratio (HeLa [20]): 3000 | Activity [21]: Active | Activity [22]: Active | Activity [23]: Active

From ChEMBL document CHEMBL4038333, “Nonacidic Farnesoid X Receptor Modulators” (J Med Chem, 2017)
